# Measured values published in ChEMBL document CHEMBL1125533, “Novel 1-(pyridylphenyl)-1-phenyl-2-imidazolylethanols with topical antiinflammatory activity” (J Med Chem, 1992).
# Columns and labels:
# Mus musculus [1] = experiment: In vivo inhibitory activity in a phorbol myristyl acetate (PMA) ear edema model at a dose of 100 ug/ear; type: functional
# Procedure, shortened: (§1)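 Mouse ear edema, topical: inflammation induced by PMA, A23187 or arachidonic acid on one ear, with the unchallenged ear as control. Mice were killed by cervical dislocation at set times after challenge, and 6 mm punches were weighed. Edema = challenged minus unchallenged punch weight. Percent inhibition = [(C−T)/C]×100 at 100 μg/ear. Duplicate separate experiments, 10 animals per group. Student's t test.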
# [2] = Partition coefficient (logP); type: physicochemical; conditions: octanol/water
# Procedure, shortened: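 log P estimated from reversed-phase HPLC retention time. Calibration curve built from shake-flask octanol/water log P values of eight pyridines. Log RT vs log P was linear.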
# Mus musculus [3] = experiment: In vivo inhibitory activity against phorbol myristyl acetate (PMA) ear edema at a dose of 100 ug/ear; type: functional; procedure, shortened: as §1
# Cyclooxygenase = molecular target: T1, Cyclooxygenase (Bos taurus, UniProt O62664+O62698); experiment: Inhibitory activity against Prostaglandin G/H synthase (bovine seminal vesicles); type: protein assay
# T1 sequence (O62664 whole entry): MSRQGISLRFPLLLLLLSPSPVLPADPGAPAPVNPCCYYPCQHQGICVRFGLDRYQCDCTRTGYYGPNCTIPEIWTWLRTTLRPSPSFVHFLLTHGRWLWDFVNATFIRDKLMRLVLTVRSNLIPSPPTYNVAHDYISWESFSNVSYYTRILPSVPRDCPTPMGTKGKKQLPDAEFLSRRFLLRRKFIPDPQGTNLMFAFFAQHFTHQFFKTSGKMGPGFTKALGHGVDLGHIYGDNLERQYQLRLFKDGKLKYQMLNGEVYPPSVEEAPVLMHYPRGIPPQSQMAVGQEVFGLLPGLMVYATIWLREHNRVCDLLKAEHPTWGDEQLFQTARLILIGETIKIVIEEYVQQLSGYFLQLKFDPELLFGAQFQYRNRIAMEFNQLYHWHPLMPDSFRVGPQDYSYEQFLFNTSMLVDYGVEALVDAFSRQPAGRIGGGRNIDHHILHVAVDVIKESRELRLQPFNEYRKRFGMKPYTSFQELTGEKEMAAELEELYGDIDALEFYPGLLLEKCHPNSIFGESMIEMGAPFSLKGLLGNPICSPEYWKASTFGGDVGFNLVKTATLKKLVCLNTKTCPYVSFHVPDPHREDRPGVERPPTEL
# T1 sequence (O62698 whole entry): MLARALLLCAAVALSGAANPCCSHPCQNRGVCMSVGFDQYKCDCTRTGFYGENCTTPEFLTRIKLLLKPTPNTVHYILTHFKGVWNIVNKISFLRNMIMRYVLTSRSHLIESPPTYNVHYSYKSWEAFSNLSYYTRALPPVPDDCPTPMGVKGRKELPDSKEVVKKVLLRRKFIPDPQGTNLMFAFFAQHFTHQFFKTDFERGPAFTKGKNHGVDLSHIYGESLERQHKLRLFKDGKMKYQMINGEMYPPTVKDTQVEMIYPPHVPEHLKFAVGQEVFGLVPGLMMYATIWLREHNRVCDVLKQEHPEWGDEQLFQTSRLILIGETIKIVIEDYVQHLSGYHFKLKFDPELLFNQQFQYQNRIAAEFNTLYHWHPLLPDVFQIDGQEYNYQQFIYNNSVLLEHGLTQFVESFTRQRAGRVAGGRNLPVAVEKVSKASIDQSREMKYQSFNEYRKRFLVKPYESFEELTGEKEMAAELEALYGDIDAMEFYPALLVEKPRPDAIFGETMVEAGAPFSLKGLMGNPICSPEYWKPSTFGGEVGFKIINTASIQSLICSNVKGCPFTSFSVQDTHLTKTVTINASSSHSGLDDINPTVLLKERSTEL
# Mus musculus [4] = experiment: (§2) In vivo inhibitory activity against A-23187 ear edema at a dose of 100 ug/ear; type: functional; procedure, shortened: as §1
# Mus musculus [5] = experiment: (§3) In vivo inhibitory activity against arachidonic acid(AA) ear edema at a dose of 100 ug/ear; type: functional
# Procedure, shortened: (§4)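 Topical mouse ear edema test at 100 µg/ear; the inflammogen is applied to one ear and the unchallenged ear serves as control. Mice are killed by cervical dislocation at set times, and 6 mm biopsy punches from each ear are weighed. Edema is the challenged-minus-unchallenged weight. Percent inhibition is [(C−T)/C]×100. Duplicate separate experiments, 10 animals per group; averages of two or more determinations.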
# [6] = molecular target: T2, Polyunsaturated fatty acid 5-lipoxygenase (Rattus norvegicus, UniProt P12527); experiment: Inhibitory activity against 5-lipoxygenase of RBL-1 cell line; type: cell-based
# T2 sequence (P12527 whole entry): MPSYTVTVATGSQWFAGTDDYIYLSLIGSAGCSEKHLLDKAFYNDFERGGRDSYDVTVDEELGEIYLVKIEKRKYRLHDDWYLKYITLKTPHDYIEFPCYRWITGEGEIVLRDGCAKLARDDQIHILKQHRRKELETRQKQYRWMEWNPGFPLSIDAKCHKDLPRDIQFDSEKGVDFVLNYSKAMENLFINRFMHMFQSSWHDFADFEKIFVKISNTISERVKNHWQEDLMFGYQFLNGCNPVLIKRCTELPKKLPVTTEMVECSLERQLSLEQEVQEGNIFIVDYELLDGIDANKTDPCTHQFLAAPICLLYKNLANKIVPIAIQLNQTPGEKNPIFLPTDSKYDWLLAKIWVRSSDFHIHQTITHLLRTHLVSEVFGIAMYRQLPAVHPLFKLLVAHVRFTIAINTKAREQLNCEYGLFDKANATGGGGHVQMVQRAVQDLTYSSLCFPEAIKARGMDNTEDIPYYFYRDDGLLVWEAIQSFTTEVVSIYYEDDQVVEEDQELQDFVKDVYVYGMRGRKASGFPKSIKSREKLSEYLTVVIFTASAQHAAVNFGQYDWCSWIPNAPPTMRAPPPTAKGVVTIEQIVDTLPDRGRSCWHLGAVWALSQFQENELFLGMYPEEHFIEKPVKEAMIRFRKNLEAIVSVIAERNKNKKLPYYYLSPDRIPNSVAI
# Mus musculus [7] = experiment: as §3; type: functional; procedure, shortened: as §1; remark: listed apart in the source
# Mus musculus [8] = experiment: as §2; type: functional; procedure, shortened: as §4; remark: listed apart in the source
Structure (SMILES),Inhibition (Mus musculus [1]),logP [2],other results
OC(Cn1ccnc1)(c1ccc(F)cc1)c1cccc(-c2ccncc2)c1 (stereo not given),74%,2.91,
OC(Cn1ccnc1)(c1ccc(-c2ccccc2)cc1)c1ccc(-c2ccncc2)cc1 (stereo not given),49%,3.86,
Cc1ccc(C(O)(Cn2ccnc2)c2ccc(Br)cc2)cc1 (stereo not given),18%,3.55,
OC(Cn1ccnc1)(c1ccccc1)c1ccc(Br)cc1 (stereo not given),37%,3.35,
CC(=O)c1ccc(C(O)(Cn2ccnc2)c2ccc(-c3ccncc3)cc2)cc1 (stereo not given),78%,2.41,
OC(CN1CCCC1)(c1ccc(F)cc1)c1ccc(-c2ccncc2)cc1 (stereo not given),24%,3.84,
COc1ccc(C(O)(Cn2ccnc2)c2ccc(Br)cc2)cc1 (stereo not given),31%,4.02,
OC(Cn1ccnc1)(c1ccc(F)cc1)c1ccc(-c2ccccc2)cc1 (stereo not given),25%,4.23,
OC(Cn1ccnc1)(c1ccc(-c2ccccn2)cc1)c1ccc(F)cc1F (stereo not given),51%,3.65,
OC(Cn1ccnc1)(c1ccc(F)cc1)c1ccccc1-c1cccnc1 (stereo not given),62%,3.26,
CN(C)c1ccc(C(O)(Cn2ccnc2)c2ccc(-c3ccncc3)cc2)cc1 (stereo not given),34%,3.29,
OC(Cn1ccnc1)(c1ccc(-c2cccnc2)cc1)c1ccc(F)cc1F (stereo not given),52%,3.31,
Cc1ccc(C(O)(Cn2ccnc2)c2ccc(-c3ccncc3)cc2)cc1 (stereo not given),62%,3.13,ED50 (Mus musculus [3]): 13.2 ug ear-1; IC50 (Cyclooxygenase): > 750 µM; ED50 (Mus musculus [4]): 13 ug ear-1; Inhibition (Mus musculus [5]): 16%; IC50 [6]: > 25 µM
OC(Cn1ccnc1)(c1ccc(F)cc1)c1cccc(Br)c1 (stereo not given),38%,3.3,
OC(Cn1ccnc1)(c1ccc(F)cc1)c1cccc(-c2cccnc2)c1 (stereo not given),64%,3.22,
OC(Cn1ccnc1)(c1ccc(F)cc1)c1cccc(-c2ccccn2)c1 (stereo not given),61%,3.34,
OC(Cn1ccnc1)(c1ccc(-c2ccncc2)cc1)c1ccccc1Cl (stereo not given),41%,3.37,
OC(Cn1ccnc1)(c1ccc(Br)cc1)c1ccccc1Cl (stereo not given),26%,3.87,
OC(Cn1ccnc1)(c1ccc(F)cc1)c1ccc(Br)cc1 (stereo not given),29%,3.42,
OC(Cn1ccnc1)(c1ccc(Cl)cc1)c1ccc(-c2ccncc2)cc1 (stereo not given),58%,3.27,
COC(C)(OC)c1ccc(C(O)(Cn2ccnc2)c2ccc(-c3ccncc3)cc2)cc1 (stereo not given),61%,3.45,
COC(=O)c1ccc(C(O)(Cn2ccnc2)c2ccc(-c3ccncc3)cc2)cc1 (stereo not given),62%,2.61,
OC(Cn1ccnc1)(c1ccccc1)c1ccc(-c2ccncc2)cc1 (stereo not given),69%,2.29,

Structure (SMILES),Inhibition (Mus musculus [1]),logP [2],other results
OC(Cn1ccnc1)(c1ccc(F)cc1)c1ccc(-c2ccccn2)cc1 (stereo not given),63%,3.58,
OC(Cn1cccn1)(c1ccc(F)cc1)c1ccc(-c2ccncc2)cc1 (stereo not given),28%,2.14,
OC(Cn1ccnc1)(c1ccc(Br)cc1)c1ccc(F)cc1F (stereo not given),22%,3.44,
OC(Cn1ccnc1)(c1ccc(F)cc1)c1ccccc1-c1ccncc1 (stereo not given),86%,2.51,
OC(Cn1cncn1)(c1ccc(F)cc1)c1ccc(-c2ccncc2)cc1 (stereo not given),53%,1.67,
OC(Cn1cccc1)(c1ccc(F)cc1)c1ccc(-c2ccncc2)cc1 (stereo not given),58%,2.35,
OC(Cn1cnc2ccccc21)(c1ccc(F)cc1)c1ccc(-c2ccncc2)cc1 (stereo not given),40%,2.06,
OC(Cn1ccnc1)(c1ccc(F)cc1)c1ccc(-c2ccncc2)cc1 (stereo not given),72%,2.47,ED50 (Mus musculus [3]): 4.6 ug ear-1; ED50 (Mus musculus [7]): 543 ug ear-1; IC50 (Cyclooxygenase): > 750 µM; ED50 (Mus musculus [4]): 21 ug ear-1; IC50 [6]: > 25 µM
OC(CN1CCOCC1)(c1ccc(F)cc1)c1ccc(-c2ccncc2)cc1 (stereo not given),41%,2.82,
OC(Cn1ccnc1)(c1ccc(F)cc1)c1ccc(F)cc1,50%,2.95,
OCc1ccc(C(O)(Cn2ccnc2)c2ccc(-c3ccncc3)cc2)cc1 (stereo not given),24%,2.4,
COc1ccc(C(O)(Cn2ccnc2)c2ccc(-c3ccncc3)cc2)cc1 (stereo not given),74%,3.55,
O=Cc1ccc(C(O)(Cn2ccnc2)c2ccc(-c3ccncc3)cc2)cc1 (stereo not given),67%,2.38,
Oc1ccc(C(O)(Cn2ccnc2)c2ccc(-c3ccncc3)cc2)cc1 (stereo not given),37%,2.49,
OC(CCc1ncc[nH]1)(c1ccc(F)cc1)c1ccc(F)cc1,52%,3.13,
OC(Cn1ccnc1)(c1ccc(-c2ccncc2)cc1)c1ccc(F)cc1F (stereo not given),73%,2.54,
OC(Cn1ccnc1)(c1cccc(Br)c1)c1ccc(F)cc1F (stereo not given),42%,3.6,
OC(Cn1ccnc1)(c1ccc(-c2ccncc2)cc1)c1ccc(C(F)(F)F)cc1 (stereo not given),58%,3.11,
Oc1c(Cc2ccccc2)ccc2ccccc12,,,ED50 (Mus musculus [3]): 764 ug ear-1; ED50 (Mus musculus [7]): 7 ug ear-1; IC50 (Cyclooxygenase): > 750 µM; ED50 (Mus musculus [4]): 5 ug ear-1
COc1ccc2c(c1)c(CC(=O)O)c(C)n2C(=O)c1ccc(Cl)cc1 [INDOMETHACIN],10%,,ED50 (Mus musculus [7]): 902 ug ear-1; ED50 (Mus musculus [4]): 254 ug ear-1; IC50 [6]: > 25 µM
CC(=O)N1CCN(c2ccc(OCC3COC(Cn4ccnc4)(c4ccc(Cl)cc4Cl)O3)cc2)CC1 (stereo not given) [KETOCONAZOLE],,,ED50 (Mus musculus [3]): 34 ug ear-1; IC50 (Cyclooxygenase): > 750 µM; Inhibition (Mus musculus [5]): 10%; IC50 [6]: > 25 µM; Inhibition (Mus musculus [8]): 8%
COc1c(OC)c(OC(C)=O)c2cc(Cl)ccc2c1OC(C)=O [LONAPALENE],15%,,ED50 (Mus musculus [7]): 103 ug ear-1; IC50 (Cyclooxygenase): > 750 µM; ED50 (Mus musculus [4]): 32 ug ear-1; IC50 [6]: 0.74 µM
